The source of these data is ChEMBL document CHEMBL1138087, “Synthesis and evaluation of N-aryl pyrrolidinones as novel anti-HIV-1 agents. Part 1” (Bioorg Med Chem Lett, 2006).

Assay [1] concerns Human immunodeficiency virus 1. Nature of the assay: Selectivity for wild type HIV1 virus over HIV1 K103N mutant. It is filed as functional.
In assay [2] the test system is Human immunodeficiency virus 1. Nature of the assay: Selectivity for wild type HIV1 virus over HIV1 Y181C mutant. It is filed as functional.
Assay [3] has as its system Human immunodeficiency virus 1. Nature of the assay: Selectivity for wild type HIV1 virus over HIV1 L100I mutant. It is filed as functional.
The subject of assay [4] is Human immunodeficiency virus 1. Nature of the assay: Selectivity for wild type HIV1 virus over HIV1 K103N/L100I mutant. It is filed as functional.
The subject of assay [5] is Human immunodeficiency virus 1. Nature of the assay: Antiviral activity against wild type HIV1 virus. It is filed as functional, organism-based. The method, boiled down:
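HEK 293T cells grown in DMEM with 10% FBS and Pen/Strep/Glutamine. Seeded at 700 cells/well, cultured 24 h at 37 °C under 5% CO₂. Serially diluted compound in DMSO added, then 1 h at 37 °C. HIV reporter virus added at MOI about 1.0, cells cultured a further 48 h at 37 °C. Luciferase read-out with Bright-Glo reagent.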

The subject of another assay is HEK293. Kind of assay: Cytotoxicity against HEK293T cells. The assay is classed as functional. To be noted: Homo sapiens. The method, boiled down:
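293T cells seeded at 700 cells/well and cultured 24 h at 37 °C under 5% CO₂. Serially diluted compound in DMSO added to uninfected cells, then a further 48 h at 37 °C. Viability read by fluorescence after Alamar Blue (diluted 1:1 in DMEM) and 4 h at room temperature.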

Assay [6] relates to Human immunodeficiency virus 1. Nature of the assay: Antiviral activity against HIV1 K103N mutant. The assay is classed as functional, organism-based. The essentials:
(§1)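 HEK 293T cells grown in DMEM with 10% FBS and Pen/Strep/Glutamine. Cells seeded at 700 cells/well and cultured 24 h at 37 °C under 5% CO₂. Compounds serially diluted in DMSO were added and incubated 1 h at 37 °C. Cells were then infected with HIV reporter virus at MOI ~1.0 and cultured a further 48 h at 37 °C. Read-out was luciferase activity (Bright-Glo).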

Assay [7] deals with Human immunodeficiency virus 1. Kind of assay: Antiviral activity against HIV1 Y181C mutant. The assay is classed as functional, organism-based. The method, boiled down: as §1
The test system of assay [8] is Human immunodeficiency virus 1. Nature of the assay: Antiviral activity against HIV1 L100I mutant. It is filed as functional, organism-based. The method, boiled down: as §1
For assay [9], the system named is Human immunodeficiency virus 1. Kind of assay: Antiviral activity against HIV1 K103N/L100I mutant. The assay is classed as functional, organism-based. The essentials: as §1
The target in assay [10] is Human immunodeficiency virus type 1 reverse transcriptase (Human immunodeficiency virus 1, UniProt Q72547). Nature of the assay: Inhibition of HIV1 reverse transcriptase.

Regarding `COc1ccc([C@H]2CC(=O)N(c3cccc(NS(=O)(=O)c4cccc(F)c4)c3)C2)cc1OC1CCCC1`, the Selectivity ratio in assay [1] worked out at 6; in assay [2] it was 16; in assay [3], 0.46; in [4], 0.6. The concentration giving a half-maximal response (EC50) in [5] is 43 nM; in [6] it was 261 nM; in assay [7] it was 684 nM; in [8] it was 20 nM; in assay [9], 26 nM. The compound further registered a cytotoxic concentration (CC50) in the assay on HEK293 of more than 10000 nM.

As for `COc1ccc([C@H]2CC(=O)N(c3cccc(NS(=O)(=O)c4ccccc4C)c3)C2)cc1OC1CCCC1`, the Selectivity ratio in assay [1] was determined as 4.9; in assay [2], 10; in assay [3], 0.42; in assay [4] it was 0.7. Moreover, the EC50 in assay [5] worked out at 24 nM; in assay [6] it was 117 nM; in assay [7] it was 246 nM; in assay [8], 10 nM; in [9] it was 17 nM. Besides, the half-maximal cytotoxic concentration (CC50) in the assay with HEK293 is more than 10000 nM.

As to `COc1ccc([C@H]2CC(=O)N(c3cccc(NS(=O)(=O)c4cccc(C)c4)c3)C2)cc1OC1CCCC1`, the Selectivity ratio in assay [1] is on record as 3.4; in assay [2], 6.2; in [3], 0.3; in assay [4], 0.41. Moreover, the EC50 in assay [5] came to 46 nM; in assay [6], 158 nM; in assay [7], 284 nM; in [8] it was 14 nM; in assay [9], 19 nM. In the assay on HEK293, this compound registered a CC50 of more than 10000 nM.

In the case of `COc1ccc([C@H]2CC(=O)N(c3cccc(NS(=O)(=O)c4ccccc4Br)c3)C2)cc1OC1CCCC1`, the Selectivity ratio in assay [1] is recorded as 6.9; in assay [2], 19; in [3] it was 0.38; in [4] it was 0.52. Also, the EC50 in assay [5] amounted to 42 nM; in assay [6] it was 292 nM; in assay [7] it was 794 nM; in assay [8], 16 nM; in assay [9], 22 nM. Further, the CC50 in the assay with HEK293 was more than 10000 nM.

With `COc1ccc([C@H]2CC(=O)N(c3cccc(NS(=O)(=O)c4ccccc4Cl)c3)C2)cc1OC1CCCC1`, the Selectivity ratio in [1] is on record as 4; in assay [2] it was 13; in assay [3], 0.45; in [4], 0.67. In addition, the concentration for a half-maximal effect (EC50) in assay [5] was 42 nM; in [6] it was 170 nM; in assay [7], 557 nM; in assay [8], 19 nM; in assay [9], 28 nM. In the assay with HEK293, this compound gave a CC50 of more than 10000 nM.

With `COc1ccc([C@H]2CC(=O)N(c3cccc(NS(=O)(=O)c4cccc(Cl)c4)c3)C2)cc1OC1CCCC1`, the Selectivity ratio in assay [1] is 27; in assay [2] it was 93; in assay [3] it was 1.6; in [4], 2.2. Besides, the concentration giving a half-maximal response (EC50) stood at 25 nM in assay [5]; 689 nM in [6]; 2320 nM in [7]; 40 nM in assay [8]; 56 nM in assay [9]. In the assay on HEK293, the half-maximal cytotoxic concentration (CC50) was more than 10000 nM.

As to `COc1cccc(S(=O)(=O)Nc2cccc(N3C[C@@H](c4ccc(OC)c(OC5CCCC5)c4)CC3=O)c2)c1`, the Selectivity ratio was found to be 26 in assay [1], 40 in [2], 1.3 in assay [3] and 3 in assay [4]. Also, the EC50 in assay [5] worked out at 25 nM; in assay [6], 656 nM; in [7] it was 990 nM; in [8], 33 nM; in [9], 76 nM. This compound gave a 50% cytotoxic concentration (CC50) with HEK293 of more than 10000 nM.

In the case of `COc1ccc([C@H]2CC(=O)N(c3cccc(NS(=O)(=O)c4c(F)cccc4F)c3)C2)cc1OC1CCCC1`, the Selectivity ratio in [1] was 9.4; in [2], 27; in assay [3], 1.4; in [4] it was 1. For the same compound, the 50% effective concentration (EC50) is 48 nM in assay [5]; 451 nM in assay [6]; 1300 nM in [7]; 68 nM in assay [8]; 52 nM in assay [9]. For the same compound, in the assay with HEK293, the CC50 is more than 10000 nM.

In the case of `COc1ccc([C@H]2CC(=O)N(c3cccc(NS(=O)(=O)c4ccccc4F)c3)C2)cc1OC1CCCC1`, the Selectivity ratio in [1] is recorded as 4.2; in assay [2] it was 21; in [3], 0.53; in assay [4] it was 0.64. The half-maximal effective concentration (EC50) came to 64 nM in [5]; 269 nM in [6]; 1500 nM in assay [7]; 34 nM in assay [8]; 41 nM in assay [9]. Further, the CC50 in the assay with HEK293 was more than 10000 nM.

`COc1ccc([C@H]2CC(=O)N(c3cccc(NS(=O)(=O)c4cc(Br)c(Cl)s4)c3)C2)cc1OC1CCCC1`: the Selectivity ratio in assay [1] is 12; in assay [2] it was 16; in [3], 0.84; in assay [4], 2. Also, the EC50 in [5] stood at 46 nM; in [6] it was 542 nM; in [7] it was 753 nM; in [8] it was 39 nM; in assay [9] it was 95 nM. This compound registered a CC50 in the assay on HEK293 of more than 10000 nM.

For the compound `COc1ccc([C@H]2CC(=O)N(c3cccc(NS(=O)(=O)c4cccc(Br)c4)c3)C2)cc1OC1CCCC1`, the Selectivity ratio in assay [1] was 13; in assay [2], 32; in assay [3], 0.74; in [4], 1.1. Moreover, the concentration for a half-maximal effect (EC50) in assay [5] turned out to be 71 nM; in assay [6], 923 nM; in [7], 2260 nM; in assay [8], 53 nM; in assay [9] it was 83 nM. The CC50 in the assay on HEK293 was more than 10000 nM.

Turning to `COc1ccc([C@H]2CC(=O)N(c3cccc(N)c3)C2)cc1OC1CCCC1`, in [10], the 50% inhibitory concentration (IC50) was determined as 2000 nM. The 50% effective concentration (EC50) in [5] turned out to be 125 nM. This compound showed a CC50 with HEK293 of more than 10000 nM.

`COc1ccc([C@H]2CC(=O)N(c3cccc(NS(=O)(=O)c4cccc(Cl)c4C)c3)C2)cc1OC1CCCC1`: the Selectivity ratio in assay [1] is listed as 8.1; in assay [2], 19; in assay [3] it was 0.4; in assay [4] it was 0.5. Further, the half-maximal effective concentration (EC50) came to 20 nM in assay [5]; 162 nM in assay [6]; 389 nM in assay [7]; 8 nM in assay [8]; 10 nM in assay [9]. For the same compound, the CC50 in the assay on HEK293 was more than 10000 nM.

On to `COc1ccc([C@H]2CC(=O)N(c3cccc(NS(=O)(=O)c4cc(C)ccc4OC)c3)C2)cc1OC1CCCC1`, for which the Selectivity ratio came out at 5.2 in [1], 15 in [2], 0.7 in assay [3] and 1 in assay [4]. The concentration giving a half-maximal response (EC50) came to 33 nM in assay [5], 172 nM in assay [6], 507 nM in [7] and 23 nM in assay [8]. For the same compound, the 50% cytotoxic concentration (CC50) in the assay on HEK293 was more than 10000 nM.

`O=C1Nc2ccc(Cl)cc2[C@@](C#CC2CC2)(C(F)(F)F)O1` [EFAVIRENZ]: the EC50 in assay [6] turned out to be 32 nM; in assay [7] it was 1 nM; in [8], 10 nM; in assay [9] it was 2530 nM.

With `Cc1ccnc2c1NC(=O)c1cccnc1N2C1CC1` [NEVIRAPINE], the Selectivity ratio in assay [1] is 101; in [2], more than 200; in assay [3], 3.2; in assay [4], 88. Besides, the concentration giving a half-maximal response (EC50) in assay [5] was 50 nM; in assay [6] it was 5050 nM; in assay [7], more than 10000 nM; in assay [8], 164 nM; in assay [9], 4390 nM. The CC50 in the assay with HEK293 was more than 10000 nM.

As a reminder, the EC50 is the concentration needed to bring the measured effect to its halfway point. High values mean a need for much substance, low ones an effect from little substance. For orientation: CC50 means the concentration that lowers cell viability or growth by half. Low readings indicate harm at low concentration, high ones better tolerance by the cells. The IC50 is the concentration that gives 50% inhibition. Low values mean inhibition by little substance, high ones a need for much substance.
